These results are taken from ChEMBL document CHEMBL2417369, “Synthesis and evaluation of heteroaryl substituted diazaspirocycles as scaffolds to probe the ATP-binding site of protein kinases” (Bioorg Med Chem, 2013).

The species entered for one experiment is Homo sapiens. In words: Inhibition of PKA (unknown origin) at 30 uM by microfluidic mobility shift assay relative to control. In outline:
(§1)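 Single-point screen in a 24-enzyme kinase panel using a microfluidic assay. Each compound was tested at […] with ATP at roughly the Km for each enzyme. The pan-AGC inhibitor H-89 served as an internal control on every plate.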

The target in experiment [1] is Tyrosine-protein kinase Fyn (Homo sapiens, UniProt P06241). In words: Inhibition of FYN (unknown origin) at 30 uM by microfluidic mobility shift assay relative to control. A digest of the protocol: as §1
For experiment [2], the target named is Insulin receptor (Homo sapiens) (UniProt P06213). Put plainly: Inhibition of INSR (unknown origin) at 30 uM by microfluidic mobility shift assay relative to control. A digest of the protocol:
as §1

In experiment [3] the target is T1, Serine/threonine-protein kinase D2 (Homo sapiens) (UniProt Q9BZL6).
T1 sequence (whole entry): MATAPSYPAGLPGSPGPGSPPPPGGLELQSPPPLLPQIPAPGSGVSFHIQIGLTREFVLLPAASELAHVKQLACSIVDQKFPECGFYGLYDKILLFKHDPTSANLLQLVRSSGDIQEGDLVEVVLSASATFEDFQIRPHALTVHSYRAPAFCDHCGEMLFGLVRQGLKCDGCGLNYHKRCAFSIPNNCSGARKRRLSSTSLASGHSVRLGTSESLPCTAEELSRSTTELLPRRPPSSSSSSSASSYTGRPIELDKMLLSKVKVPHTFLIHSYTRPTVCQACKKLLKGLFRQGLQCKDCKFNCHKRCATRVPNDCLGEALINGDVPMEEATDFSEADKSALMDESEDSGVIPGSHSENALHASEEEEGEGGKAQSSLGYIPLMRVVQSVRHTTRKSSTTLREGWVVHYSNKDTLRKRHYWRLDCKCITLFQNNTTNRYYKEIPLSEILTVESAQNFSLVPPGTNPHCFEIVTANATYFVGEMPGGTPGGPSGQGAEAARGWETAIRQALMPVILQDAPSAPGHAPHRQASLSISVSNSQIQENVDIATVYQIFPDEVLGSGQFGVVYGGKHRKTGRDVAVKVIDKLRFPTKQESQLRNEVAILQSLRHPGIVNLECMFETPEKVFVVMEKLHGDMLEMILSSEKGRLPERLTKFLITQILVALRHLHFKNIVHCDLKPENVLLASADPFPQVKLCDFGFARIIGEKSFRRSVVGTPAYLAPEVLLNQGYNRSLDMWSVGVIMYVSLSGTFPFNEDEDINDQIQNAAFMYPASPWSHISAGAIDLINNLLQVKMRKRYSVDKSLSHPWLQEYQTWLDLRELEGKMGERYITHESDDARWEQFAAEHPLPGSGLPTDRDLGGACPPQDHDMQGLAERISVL
In words: Inhibition of PKD2 (unknown origin) at 30 uM by microfluidic mobility shift assay relative to control. A digest of the protocol: as §1

The target in experiment [4] is Tyrosine-protein kinase Lyn (Homo sapiens, UniProt P07948). In words: Inhibition of LYN (unknown origin) at 30 uM by microfluidic mobility shift assay relative to control. A digest of the protocol: as §1
Experiment [5] concerns the target Ribosomal protein S6 kinase alpha-5 (Homo sapiens, UniProt O75582). Put plainly: Inhibition of MSK1 (unknown origin) at 30 uM by microfluidic mobility shift assay relative to control. A digest of the protocol:
as §1

Experiment [6] addresses Glycogen synthase kinase-3 beta (Homo sapiens, UniProt P49841). In words: Inhibition of GSK3beta (unknown origin) at 30 uM by microfluidic mobility shift assay relative to control. In outline:
as §1

The target in experiment [7] is RAC-alpha serine/threonine-protein kinase (Homo sapiens, UniProt P31749). Put plainly: Inhibition of AKT1 (unknown origin) at 30 uM by microfluidic mobility shift assay relative to control. In outline: as §1
Experiment [8] has as its target RAC-beta serine/threonine-protein kinase (Homo sapiens, UniProt P31751). In words: Inhibition of AKT2 (unknown origin) at 30 uM by microfluidic mobility shift assay relative to control. A digest of the protocol:
as §1

Experiment [9] has as its target T2, Serine/threonine-protein kinase Chk1 (Homo sapiens) (UniProt O14757).
T2 sequence (whole entry): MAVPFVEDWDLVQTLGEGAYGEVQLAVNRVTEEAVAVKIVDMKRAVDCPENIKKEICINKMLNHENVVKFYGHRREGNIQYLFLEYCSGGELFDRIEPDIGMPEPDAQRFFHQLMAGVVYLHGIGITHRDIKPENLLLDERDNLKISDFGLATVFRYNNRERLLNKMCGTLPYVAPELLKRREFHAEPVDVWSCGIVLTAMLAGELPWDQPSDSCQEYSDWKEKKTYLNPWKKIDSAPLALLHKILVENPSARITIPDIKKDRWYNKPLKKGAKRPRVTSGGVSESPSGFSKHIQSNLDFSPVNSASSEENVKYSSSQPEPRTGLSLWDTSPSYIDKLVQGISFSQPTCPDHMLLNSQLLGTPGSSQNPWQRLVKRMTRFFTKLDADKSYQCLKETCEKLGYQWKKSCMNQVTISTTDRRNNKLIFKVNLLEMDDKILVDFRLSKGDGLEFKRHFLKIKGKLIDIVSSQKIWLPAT
In words: Inhibition of CHK1 (unknown origin) at 30 uM by microfluidic mobility shift assay relative to control. A digest of the protocol: as §1

Experiment [10] deals with Protein kinase C (PKC) (Homo sapiens) (UniProt O94806+P41743+P17252+P05129+Q05655+P05771+Q05513+Q02156+P24723+Q15139+Q04759). Put plainly: Inhibition of PKC (unknown origin) at 30 uM by microfluidic mobility shift assay relative to control. A digest of the protocol:
as §1

For experiment [11], the target named is MAP kinase-activated protein kinase 2 (Homo sapiens) (UniProt P49137). Put plainly: Inhibition of MK2 (unknown origin) at 30 uM by microfluidic mobility shift assay relative to control. In outline: as §1
Experiment [12] deals with Serine/threonine-protein kinase Chk2 (Homo sapiens, UniProt O96017). In words: Inhibition of CHK2 (unknown origin) at 30 uM by microfluidic mobility shift assay relative to control. In outline: as §1
The target of experiment [13] is Mitogen-activated protein kinase 14 (Homo sapiens) (UniProt Q16539). Put plainly: Inhibition of p38alpha (unknown origin) at 30 uM by microfluidic mobility shift assay relative to control. In outline:
as §1

Experiment [14] addresses T3, MAP kinase-activated protein kinase 5 (Homo sapiens) (UniProt Q8IW41).
T3 sequence (whole entry): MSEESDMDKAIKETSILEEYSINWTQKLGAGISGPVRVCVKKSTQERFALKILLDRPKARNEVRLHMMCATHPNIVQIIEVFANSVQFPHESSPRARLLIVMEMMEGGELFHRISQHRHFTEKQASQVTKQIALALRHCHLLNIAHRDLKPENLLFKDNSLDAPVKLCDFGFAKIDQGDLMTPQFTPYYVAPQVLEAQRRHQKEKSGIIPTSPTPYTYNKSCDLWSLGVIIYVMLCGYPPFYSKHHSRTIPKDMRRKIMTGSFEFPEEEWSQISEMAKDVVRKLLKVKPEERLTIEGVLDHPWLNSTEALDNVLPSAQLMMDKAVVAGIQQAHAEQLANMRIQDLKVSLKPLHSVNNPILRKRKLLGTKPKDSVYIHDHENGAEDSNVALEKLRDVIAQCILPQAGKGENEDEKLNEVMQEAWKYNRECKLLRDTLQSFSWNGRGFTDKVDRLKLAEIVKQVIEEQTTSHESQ
Put plainly: Inhibition of MAPKAPK5 (unknown origin) at 30 uM by microfluidic mobility shift assay relative to control. In outline: as §1

MAP kinase-activated protein kinase 2 (Homo sapiens), sequence (P49137 whole entry, looked up): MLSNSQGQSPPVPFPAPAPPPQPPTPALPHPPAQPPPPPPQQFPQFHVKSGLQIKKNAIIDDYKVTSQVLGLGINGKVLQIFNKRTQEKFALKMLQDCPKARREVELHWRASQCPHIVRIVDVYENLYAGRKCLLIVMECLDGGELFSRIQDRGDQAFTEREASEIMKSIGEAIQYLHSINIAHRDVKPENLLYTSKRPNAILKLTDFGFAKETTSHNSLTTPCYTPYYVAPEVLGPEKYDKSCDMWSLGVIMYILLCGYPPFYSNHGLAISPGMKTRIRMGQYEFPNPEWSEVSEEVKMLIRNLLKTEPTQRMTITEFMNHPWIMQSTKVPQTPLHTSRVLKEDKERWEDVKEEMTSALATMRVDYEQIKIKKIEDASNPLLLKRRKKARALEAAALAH
Insulin receptor (Homo sapiens), sequence (P06213 28-758 limits assumed): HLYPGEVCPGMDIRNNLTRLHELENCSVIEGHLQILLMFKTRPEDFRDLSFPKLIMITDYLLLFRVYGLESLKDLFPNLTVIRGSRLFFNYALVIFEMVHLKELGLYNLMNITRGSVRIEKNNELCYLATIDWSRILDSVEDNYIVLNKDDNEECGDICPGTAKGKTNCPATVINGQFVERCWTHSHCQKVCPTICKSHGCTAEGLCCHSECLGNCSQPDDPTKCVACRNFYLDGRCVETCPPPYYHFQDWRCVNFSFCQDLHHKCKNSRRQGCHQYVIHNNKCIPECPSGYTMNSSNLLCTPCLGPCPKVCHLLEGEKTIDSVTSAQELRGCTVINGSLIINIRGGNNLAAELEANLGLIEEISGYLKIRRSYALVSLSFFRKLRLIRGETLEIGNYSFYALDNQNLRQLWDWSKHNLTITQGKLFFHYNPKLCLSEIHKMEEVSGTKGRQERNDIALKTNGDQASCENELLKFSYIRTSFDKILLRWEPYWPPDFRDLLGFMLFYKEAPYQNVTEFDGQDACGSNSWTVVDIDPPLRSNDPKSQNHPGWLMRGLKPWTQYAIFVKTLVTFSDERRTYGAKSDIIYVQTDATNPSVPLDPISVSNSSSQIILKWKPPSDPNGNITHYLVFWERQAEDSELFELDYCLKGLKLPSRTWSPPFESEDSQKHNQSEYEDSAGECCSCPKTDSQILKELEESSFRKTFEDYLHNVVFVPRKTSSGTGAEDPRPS
Insulin receptor (Homo sapiens), sequence (P06213 763-1382 limits assumed): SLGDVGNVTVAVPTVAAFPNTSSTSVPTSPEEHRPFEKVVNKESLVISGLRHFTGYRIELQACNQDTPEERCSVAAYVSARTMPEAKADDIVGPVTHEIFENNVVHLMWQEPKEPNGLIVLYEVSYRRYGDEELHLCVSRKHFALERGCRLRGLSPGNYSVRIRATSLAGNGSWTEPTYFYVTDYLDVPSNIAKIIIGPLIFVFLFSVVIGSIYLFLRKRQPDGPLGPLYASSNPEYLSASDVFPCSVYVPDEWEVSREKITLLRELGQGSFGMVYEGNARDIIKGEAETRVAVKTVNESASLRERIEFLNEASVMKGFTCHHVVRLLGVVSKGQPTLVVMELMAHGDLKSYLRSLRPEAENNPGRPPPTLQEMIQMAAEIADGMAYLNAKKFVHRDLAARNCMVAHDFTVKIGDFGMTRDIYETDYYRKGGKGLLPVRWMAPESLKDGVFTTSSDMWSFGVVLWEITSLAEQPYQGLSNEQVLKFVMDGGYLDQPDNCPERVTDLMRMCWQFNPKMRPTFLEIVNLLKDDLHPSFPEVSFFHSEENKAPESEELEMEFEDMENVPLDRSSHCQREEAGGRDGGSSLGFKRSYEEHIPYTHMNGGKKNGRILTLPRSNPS
Tyrosine-protein kinase Fyn, sequence (P06241 2-537 limits assumed): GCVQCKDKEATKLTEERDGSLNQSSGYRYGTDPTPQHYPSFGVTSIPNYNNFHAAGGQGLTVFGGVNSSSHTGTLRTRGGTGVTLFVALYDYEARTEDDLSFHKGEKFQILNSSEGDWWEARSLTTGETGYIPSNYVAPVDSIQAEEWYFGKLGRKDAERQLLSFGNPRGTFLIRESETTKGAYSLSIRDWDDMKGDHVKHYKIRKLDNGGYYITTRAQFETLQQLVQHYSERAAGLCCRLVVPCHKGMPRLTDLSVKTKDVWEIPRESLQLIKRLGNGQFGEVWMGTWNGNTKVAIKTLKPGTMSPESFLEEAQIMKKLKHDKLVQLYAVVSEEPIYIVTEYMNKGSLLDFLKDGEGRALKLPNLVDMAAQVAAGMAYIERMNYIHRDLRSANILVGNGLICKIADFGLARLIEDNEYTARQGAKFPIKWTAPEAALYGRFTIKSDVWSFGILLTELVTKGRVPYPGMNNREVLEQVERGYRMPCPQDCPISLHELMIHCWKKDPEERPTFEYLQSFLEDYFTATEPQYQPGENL
Glycogen synthase kinase-3 beta, sequence (P49841 whole entry, looked up): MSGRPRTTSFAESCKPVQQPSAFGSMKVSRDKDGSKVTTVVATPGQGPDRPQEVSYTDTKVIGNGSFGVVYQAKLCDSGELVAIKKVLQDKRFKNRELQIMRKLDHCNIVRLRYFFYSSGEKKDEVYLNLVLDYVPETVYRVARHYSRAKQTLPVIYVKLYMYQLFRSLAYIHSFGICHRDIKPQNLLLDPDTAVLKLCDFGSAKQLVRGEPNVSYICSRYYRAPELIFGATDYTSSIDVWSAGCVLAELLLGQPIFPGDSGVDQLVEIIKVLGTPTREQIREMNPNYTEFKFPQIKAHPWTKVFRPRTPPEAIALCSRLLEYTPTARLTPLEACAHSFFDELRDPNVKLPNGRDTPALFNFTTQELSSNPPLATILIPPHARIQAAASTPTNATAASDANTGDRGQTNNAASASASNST
Ribosomal protein S6 kinase alpha-5, sequence (O75582 whole entry, looked up): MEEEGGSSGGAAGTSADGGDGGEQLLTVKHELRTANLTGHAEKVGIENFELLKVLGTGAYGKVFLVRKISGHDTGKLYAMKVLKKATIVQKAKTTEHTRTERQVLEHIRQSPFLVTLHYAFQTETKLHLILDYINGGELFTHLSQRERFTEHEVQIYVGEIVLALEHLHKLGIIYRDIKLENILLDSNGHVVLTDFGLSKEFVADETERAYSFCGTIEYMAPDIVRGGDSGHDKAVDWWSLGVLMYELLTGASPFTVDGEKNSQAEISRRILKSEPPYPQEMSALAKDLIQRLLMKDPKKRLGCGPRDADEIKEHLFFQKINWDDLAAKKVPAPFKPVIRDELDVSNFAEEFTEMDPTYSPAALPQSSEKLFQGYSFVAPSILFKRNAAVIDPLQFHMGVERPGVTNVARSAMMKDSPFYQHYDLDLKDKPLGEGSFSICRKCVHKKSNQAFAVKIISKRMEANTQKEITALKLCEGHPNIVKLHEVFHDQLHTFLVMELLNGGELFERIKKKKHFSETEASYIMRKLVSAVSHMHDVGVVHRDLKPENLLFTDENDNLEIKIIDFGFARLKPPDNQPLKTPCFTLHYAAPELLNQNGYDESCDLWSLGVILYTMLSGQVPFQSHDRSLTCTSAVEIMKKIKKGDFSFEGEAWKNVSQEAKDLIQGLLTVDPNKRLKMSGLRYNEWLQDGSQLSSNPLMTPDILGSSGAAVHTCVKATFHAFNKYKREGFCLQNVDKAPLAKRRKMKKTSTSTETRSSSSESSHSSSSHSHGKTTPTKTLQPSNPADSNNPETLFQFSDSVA
RAC-beta serine/threonine-protein kinase, sequence (P31751 whole entry): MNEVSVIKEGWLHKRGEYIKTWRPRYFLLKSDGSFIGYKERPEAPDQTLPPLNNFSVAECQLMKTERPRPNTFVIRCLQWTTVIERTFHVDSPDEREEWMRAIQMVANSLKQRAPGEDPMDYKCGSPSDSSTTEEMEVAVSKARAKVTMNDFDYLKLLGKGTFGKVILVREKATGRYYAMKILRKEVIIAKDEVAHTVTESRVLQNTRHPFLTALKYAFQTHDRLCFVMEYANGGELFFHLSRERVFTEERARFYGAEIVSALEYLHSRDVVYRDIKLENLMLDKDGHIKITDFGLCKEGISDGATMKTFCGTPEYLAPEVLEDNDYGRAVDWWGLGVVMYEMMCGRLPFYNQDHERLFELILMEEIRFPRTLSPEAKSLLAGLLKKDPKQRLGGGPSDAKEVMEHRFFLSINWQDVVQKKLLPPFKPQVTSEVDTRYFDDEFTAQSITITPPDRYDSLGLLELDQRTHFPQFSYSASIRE
Tyrosine-protein kinase Lyn, sequence (P07948 2-512 limits assumed): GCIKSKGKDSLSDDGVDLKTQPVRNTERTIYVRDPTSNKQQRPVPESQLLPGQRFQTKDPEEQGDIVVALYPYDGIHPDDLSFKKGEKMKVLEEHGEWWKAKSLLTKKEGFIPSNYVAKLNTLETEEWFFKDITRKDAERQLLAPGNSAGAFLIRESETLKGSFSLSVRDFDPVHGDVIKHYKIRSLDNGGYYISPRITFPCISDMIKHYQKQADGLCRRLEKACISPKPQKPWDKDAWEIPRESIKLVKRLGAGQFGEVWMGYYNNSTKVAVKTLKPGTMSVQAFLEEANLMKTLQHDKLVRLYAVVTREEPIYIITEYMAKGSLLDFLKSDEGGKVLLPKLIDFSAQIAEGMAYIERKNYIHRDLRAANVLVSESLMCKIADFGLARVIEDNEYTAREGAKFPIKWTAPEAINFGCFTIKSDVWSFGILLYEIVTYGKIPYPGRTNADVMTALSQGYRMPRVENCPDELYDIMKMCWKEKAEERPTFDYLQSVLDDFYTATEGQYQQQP
RAC-alpha serine/threonine-protein kinase, sequence (P31749 whole entry): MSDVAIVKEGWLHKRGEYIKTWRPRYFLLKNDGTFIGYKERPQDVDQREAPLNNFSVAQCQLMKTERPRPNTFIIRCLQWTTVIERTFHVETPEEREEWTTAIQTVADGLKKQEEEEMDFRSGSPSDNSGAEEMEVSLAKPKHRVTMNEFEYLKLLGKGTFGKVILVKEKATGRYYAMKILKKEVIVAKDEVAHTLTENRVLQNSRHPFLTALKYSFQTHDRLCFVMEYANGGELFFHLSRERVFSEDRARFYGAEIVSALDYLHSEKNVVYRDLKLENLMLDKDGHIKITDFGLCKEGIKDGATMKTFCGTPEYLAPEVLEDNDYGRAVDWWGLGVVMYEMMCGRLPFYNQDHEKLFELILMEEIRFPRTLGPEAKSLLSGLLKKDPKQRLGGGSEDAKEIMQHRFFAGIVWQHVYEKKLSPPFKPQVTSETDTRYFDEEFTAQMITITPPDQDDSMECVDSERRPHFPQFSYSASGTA

Consider `O=S(=O)(c1cccc2cnccc12)N1CCC2(CCCNC2)CC1`, for which the inhibition came out at 77% in the experiment filed under Homo sapiens; 11% in experiment [1]; 6% in experiment [2]; 15% in [3]; 5% in experiment [4]; 36% in experiment [5]. The inhibition was 5% in experiment [6]; 0% in [7]; 14% in [8]; 8% in [9]; 9% in experiment [10]; 8% in experiment [11]. The figures for the inhibition in experiment [12], in experiment [13] and in experiment [14] were 65%, 9% and 11%, respectively.
Turning to `O=S(=O)(c1cccc2cnccc12)N1CCC2(CCNC2)CC1`, the inhibition in the experiment filed under Homo sapiens was found to be 76%; in [1], 1%; in experiment [2], 4%; in experiment [3] it was 19%; in experiment [4], 3%; in [5], 41%. Besides, the inhibition was 1% in [6]; 18% in [7]; 17% in experiment [8]; 46% in experiment [9]; 0% in experiment [10]; 13% in [11]. The inhibition in [12] is 59%; in experiment [13], 9%; in [14] it was 18%.
For the molecule `COC(=O)C1CCC2(CCN(c3ncnc4[nH]cnc34)CC2)NC1` (racemic), the inhibition in the experiment filed under Homo sapiens came out at 87%; in [1], 6%; in [2] it was 10%; in experiment [3] it was 36%; in [4], 16%; in experiment [5] it was 48%. Besides, the inhibition in experiment [6] was 12%; in experiment [7] it was 61%; in experiment [8] it was 19%; in experiment [9], 36%; in experiment [10], 0%; in experiment [11] it was 6%. Besides, the inhibition in experiment [12] is 16%; in experiment [13] it was 8%; in experiment [14] it was 21%.
Turning to `CN(C)C(=O)C1CCC2(CCN(c3ncnc4[nH]cnc34)CC2)NC1` (racemic), the inhibition in the experiment filed under Homo sapiens was found to be 86%; in experiment [1], 0%; in experiment [2], 17%; in [3], 30%; in experiment [4], 14%; in experiment [5], 93%. Also, the inhibition in [6] stood at 7%; in experiment [7], 69%; in [8] it was 27%; in experiment [9] it was 54%; in [10], 6%; in experiment [11], 10%. Also, the inhibition in [12] was found to be 27%; in [13] it was 14%; in [14], 18%.
With `c1nc(N2CCCC23CCNCC3)c2nc[nH]c2n1`, the inhibition is 39% in the experiment filed under Homo sapiens; 14% in [1]; 9% in experiment [2]; 8% in [3]; 5% in experiment [4]; 13% in [5]. Also, the inhibition in [6] was 43%; in experiment [7], 12%; in [8], 0%; in experiment [9] it was 8%; in [10], 0%; in experiment [11], 17%. The inhibition is 26% in [12], 5% in experiment [13] and 8% in experiment [14].
For `O=S(=O)(c1cccc2cnccc12)N1CCC2(CC1)CC(O)CCN2` (racemic), the inhibition in the experiment listed under Homo sapiens was 92%; in experiment [1], 9%; in [2] it was 0%; in [3], 38%; in [4] it was 25%; in [5] it was 86%. Also, the inhibition came to 51% in [6]; 36% in experiment [7]; 13% in experiment [8]; 60% in experiment [9]; 0% in experiment [10]; 1% in experiment [11]. Moreover, the inhibition in experiment [12] amounted to 50%; in experiment [13], 1%; in experiment [14] it was 18%.
For the molecule `c1ccc(C2CCNC3(CCN(c4ncnc5[nH]cnc45)CC3)C2)cc1` (racemic), the inhibition in the experiment listed under Homo sapiens was 100%; in experiment [1], 56%; in experiment [2], 2%; in experiment [3], 71%; in experiment [4], 75%; in experiment [5], 97%. Moreover, the inhibition was 20% in experiment [6]; 99% in experiment [7]; 89% in [8]; 77% in experiment [9]; 0% in experiment [10]; 3% in [11]. In addition, the values for the inhibition in experiment [12], in experiment [13] and in [14] were 75%, 0% and 18%, respectively.
Take `OC1CCC2(CCN(c3ncnc4[nH]cnc34)CC2)NC1` (racemic): the inhibition in the experiment filed under Homo sapiens was found to be 99%; in experiment [1], 18%; in [2], 4%; in experiment [3] it was 48%; in [4] it was 26%; in experiment [5] it was 89%. Besides, the inhibition in experiment [6] was found to be 31%; in [7] it was 93%; in [8] it was 59%; in [9] it was 71%; in experiment [10], 0%; in experiment [11], 11%. The inhibition in experiment [12] was found to be 53%; in experiment [13], 3%; in experiment [14], 30%.

Broadly, the inhibition is how much of the control response was suppressed.
